Assay results: ChEMBL document CHEMBL5653631, “A Potent and Selective ULK1 Inhibitor Suppresses Autophagy and Sensitizes Cancer Cells to Nutrient Stress” (iScience, 2018)
Each block holds one molecule with its values, some of them ahead of it.

Key:
[1] = biological target: Casein kinase I isoform gamma-1 (Homo sapiens) (UniProt Q9HCP0); assay: Inhibition of human recombinant CK1g1 at 500 nM in presence of ATP by radiometric assay relative to control
[2] = biological target: Receptor tyrosine-protein kinase erbB-2 (Homo sapiens) (UniProt P04626); assay: Inhibition of human recombinant ErbB2 at 500 nM in presence of ATP by radiometric assay relative to control
[3] = biological target: Cyclin-dependent kinase 6 (Homo sapiens) (UniProt Q00534); assay: Inhibition of human recombinant CDK6 at 500 nM related to control ULK1
Cyclin-dependent kinase 6 (Homo sapiens), sequence (Q00534 whole entry): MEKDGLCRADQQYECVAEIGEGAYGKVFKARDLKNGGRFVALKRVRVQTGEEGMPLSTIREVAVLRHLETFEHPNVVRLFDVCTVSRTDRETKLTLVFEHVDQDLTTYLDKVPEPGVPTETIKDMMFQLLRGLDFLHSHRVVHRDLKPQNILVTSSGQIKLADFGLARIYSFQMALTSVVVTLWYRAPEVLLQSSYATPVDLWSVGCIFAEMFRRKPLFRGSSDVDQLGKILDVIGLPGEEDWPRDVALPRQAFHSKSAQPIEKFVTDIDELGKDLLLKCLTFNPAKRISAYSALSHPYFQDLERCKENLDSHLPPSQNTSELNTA

[4] = biological target: Serine/threonine-protein kinase 26 (Homo sapiens) (UniProt Q9P289); assay: Inhibition of human recombinant MST4 at 500 nM in presence of ATP by radiometric assay relative to control
Serine/threonine-protein kinase 26 (Homo sapiens), sequence (Q9P289 2-416 limits assumed): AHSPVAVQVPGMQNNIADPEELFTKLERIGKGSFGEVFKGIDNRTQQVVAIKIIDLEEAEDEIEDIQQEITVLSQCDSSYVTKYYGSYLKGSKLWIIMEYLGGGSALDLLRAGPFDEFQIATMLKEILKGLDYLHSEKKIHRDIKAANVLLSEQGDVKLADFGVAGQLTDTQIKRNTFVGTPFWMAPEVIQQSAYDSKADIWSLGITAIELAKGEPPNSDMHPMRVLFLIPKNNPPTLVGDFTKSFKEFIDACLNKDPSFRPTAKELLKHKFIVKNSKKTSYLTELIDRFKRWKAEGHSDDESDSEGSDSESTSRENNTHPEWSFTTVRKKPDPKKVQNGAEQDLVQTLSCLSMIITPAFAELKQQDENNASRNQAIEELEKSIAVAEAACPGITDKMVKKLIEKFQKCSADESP

[5] = biological target: Serine/threonine-protein kinase pim-2 (Homo sapiens) (UniProt Q9P1W9); assay: Inhibition of human recombinant PIM2 at 500 nM related to control ULK1
[6] = biological target: Casein kinase I isoform gamma-3 (Homo sapiens) (UniProt Q9Y6M4); assay: Inhibition of human recombinant CK1g3 at 15 nM related to control ULK1
Casein kinase I isoform gamma-3 (Homo sapiens), sequence (Q9Y6M4 whole entry, looked up, canonical isoform): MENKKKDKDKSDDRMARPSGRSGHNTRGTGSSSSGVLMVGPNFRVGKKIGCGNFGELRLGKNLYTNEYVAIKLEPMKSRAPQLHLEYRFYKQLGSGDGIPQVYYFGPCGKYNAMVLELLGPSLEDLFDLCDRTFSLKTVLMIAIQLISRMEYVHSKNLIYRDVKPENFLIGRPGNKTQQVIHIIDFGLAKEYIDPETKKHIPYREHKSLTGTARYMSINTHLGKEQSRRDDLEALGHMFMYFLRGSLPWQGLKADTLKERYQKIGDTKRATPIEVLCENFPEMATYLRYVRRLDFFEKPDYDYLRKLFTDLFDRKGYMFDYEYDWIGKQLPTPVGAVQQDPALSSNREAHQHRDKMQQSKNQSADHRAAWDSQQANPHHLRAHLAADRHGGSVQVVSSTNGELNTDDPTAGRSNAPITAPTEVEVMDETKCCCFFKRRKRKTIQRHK

[7] = biological target: Serine/threonine-protein kinase Chk2 (Homo sapiens) (UniProt O96017); assay: Inhibition of human recombinant CHK2 at 15 nM related to control ULK1
Serine/threonine-protein kinase Chk2 (Homo sapiens), sequence (O96017 whole entry, the tested form may be a part): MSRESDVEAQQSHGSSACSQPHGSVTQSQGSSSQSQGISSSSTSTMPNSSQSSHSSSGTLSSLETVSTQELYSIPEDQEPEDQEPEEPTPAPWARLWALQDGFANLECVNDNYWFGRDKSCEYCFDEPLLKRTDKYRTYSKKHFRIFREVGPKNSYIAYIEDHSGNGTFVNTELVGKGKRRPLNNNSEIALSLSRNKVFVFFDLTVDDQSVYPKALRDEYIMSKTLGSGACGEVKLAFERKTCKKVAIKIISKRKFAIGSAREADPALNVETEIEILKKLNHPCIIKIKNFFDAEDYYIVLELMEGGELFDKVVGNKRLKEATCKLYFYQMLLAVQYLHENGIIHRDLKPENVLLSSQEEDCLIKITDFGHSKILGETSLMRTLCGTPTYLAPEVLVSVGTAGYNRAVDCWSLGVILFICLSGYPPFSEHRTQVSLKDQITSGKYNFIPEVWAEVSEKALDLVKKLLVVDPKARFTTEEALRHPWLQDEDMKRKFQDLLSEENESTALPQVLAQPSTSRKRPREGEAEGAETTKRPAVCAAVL

[8] = biological target: PAS domain-containing serine/threonine-protein kinase (Homo sapiens) (UniProt Q96RG2); assay: Inhibition of human recombinant PASK at 15 nM related to control ULK1
[9] = biological target: Epidermal growth factor receptor (Homo sapiens) (UniProt P00533); assay: Inhibition of human recombinant EGFR at 15 nM related to control ULK1
Epidermal growth factor receptor (Homo sapiens), sequence (P00533 whole entry): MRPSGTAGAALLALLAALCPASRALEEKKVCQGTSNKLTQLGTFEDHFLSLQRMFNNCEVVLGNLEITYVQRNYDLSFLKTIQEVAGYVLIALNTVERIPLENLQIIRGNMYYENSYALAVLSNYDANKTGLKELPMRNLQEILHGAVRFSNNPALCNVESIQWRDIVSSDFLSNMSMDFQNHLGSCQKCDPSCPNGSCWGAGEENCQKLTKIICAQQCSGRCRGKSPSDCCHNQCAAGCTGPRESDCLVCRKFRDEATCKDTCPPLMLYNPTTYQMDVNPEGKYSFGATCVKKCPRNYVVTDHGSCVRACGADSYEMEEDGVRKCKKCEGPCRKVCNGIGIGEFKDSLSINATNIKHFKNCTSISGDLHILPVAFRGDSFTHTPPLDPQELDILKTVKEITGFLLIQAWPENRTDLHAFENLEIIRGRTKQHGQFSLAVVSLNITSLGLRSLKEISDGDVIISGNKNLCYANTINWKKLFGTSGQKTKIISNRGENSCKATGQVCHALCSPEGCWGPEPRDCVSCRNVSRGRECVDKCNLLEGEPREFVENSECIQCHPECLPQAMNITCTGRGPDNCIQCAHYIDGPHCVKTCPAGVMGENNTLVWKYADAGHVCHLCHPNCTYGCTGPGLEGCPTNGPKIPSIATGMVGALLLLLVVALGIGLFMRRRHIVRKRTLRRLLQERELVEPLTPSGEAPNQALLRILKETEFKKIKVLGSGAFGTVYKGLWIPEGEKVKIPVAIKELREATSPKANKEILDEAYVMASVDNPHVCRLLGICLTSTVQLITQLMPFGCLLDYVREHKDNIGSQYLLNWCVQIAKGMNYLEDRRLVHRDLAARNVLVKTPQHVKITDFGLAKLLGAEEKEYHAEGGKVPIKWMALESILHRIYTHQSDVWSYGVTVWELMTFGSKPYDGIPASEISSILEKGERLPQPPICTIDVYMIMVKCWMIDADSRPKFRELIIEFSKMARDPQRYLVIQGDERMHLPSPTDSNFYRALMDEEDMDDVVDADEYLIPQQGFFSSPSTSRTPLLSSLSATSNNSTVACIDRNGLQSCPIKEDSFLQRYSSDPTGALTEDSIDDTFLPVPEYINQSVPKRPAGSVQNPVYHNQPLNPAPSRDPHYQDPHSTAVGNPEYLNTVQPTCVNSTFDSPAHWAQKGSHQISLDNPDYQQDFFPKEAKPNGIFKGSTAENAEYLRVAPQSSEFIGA

[10] = biological target: T1, Serine/threonine-protein kinase tousled-like 1 (Homo sapiens) (UniProt Q9UKI8); assay: Inhibition of human recombinant TLK1 at 15 nM in presence of ATP by radiometric assay relative to control
T1 sequence (whole entry): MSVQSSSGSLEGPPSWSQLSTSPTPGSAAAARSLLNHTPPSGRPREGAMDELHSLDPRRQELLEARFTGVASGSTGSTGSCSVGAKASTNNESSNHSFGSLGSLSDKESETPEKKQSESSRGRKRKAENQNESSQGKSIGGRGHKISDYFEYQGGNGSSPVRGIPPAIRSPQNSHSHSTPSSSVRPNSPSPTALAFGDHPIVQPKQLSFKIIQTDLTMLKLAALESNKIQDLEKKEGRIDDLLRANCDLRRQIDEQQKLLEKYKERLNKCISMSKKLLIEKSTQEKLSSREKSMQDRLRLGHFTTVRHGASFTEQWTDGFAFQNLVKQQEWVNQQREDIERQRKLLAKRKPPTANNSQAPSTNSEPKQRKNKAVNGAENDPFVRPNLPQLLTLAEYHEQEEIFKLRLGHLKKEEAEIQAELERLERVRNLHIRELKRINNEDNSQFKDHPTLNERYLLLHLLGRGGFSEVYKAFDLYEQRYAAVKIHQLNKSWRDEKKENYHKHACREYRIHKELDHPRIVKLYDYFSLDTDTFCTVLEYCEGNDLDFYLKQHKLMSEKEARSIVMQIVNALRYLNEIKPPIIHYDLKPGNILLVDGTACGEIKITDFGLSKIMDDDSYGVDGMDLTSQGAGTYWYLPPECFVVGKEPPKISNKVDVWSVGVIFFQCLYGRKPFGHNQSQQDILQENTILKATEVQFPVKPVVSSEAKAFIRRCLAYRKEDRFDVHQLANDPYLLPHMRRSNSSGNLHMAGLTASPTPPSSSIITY

[11] = biological target: Cyclin-dependent kinase 9 (Homo sapiens) (UniProt P50750); assay: Inhibition of human recombinant CDK9 at 40 nM related to control ULK1
[12] = biological target: Ribosomal protein S6 kinase alpha-5 (Homo sapiens) (UniProt O75582); assay: Inhibition of human recombinant MSK1 at 40 nM related to control ULK1
[13] = biological target: Protein kinase C gamma type (Homo sapiens) (UniProt P05129); assay: Inhibition of human recombinant PKCg at 40 nM in presence of ATP by radiometric assay relative to control
[14] = biological target: Serine/threonine-protein kinase 38-like (Homo sapiens) (UniProt Q9Y2H1); assay: Inhibition of human recombinant NDR2 at 40 nM in presence of ATP by radiometric assay relative to control
[15] = biological target: Wee1-like protein kinase (Homo sapiens) (UniProt P30291); assay: Inhibition of human recombinant Wee1 at 40 nM related to control ULK1
[16] = biological target: Serine/threonine-protein kinase MRCK alpha (Homo sapiens) (UniProt Q5VT25); assay: Inhibition of human recombinant MRCKa at 40 nM in presence of ATP by radiometric assay relative to control
[17] = biological target: Tyrosine-protein kinase JAK2 (Homo sapiens) (UniProt O60674); assay: Inhibition of human recombinant JAK2 at 40 nM in presence of ATP by radiometric assay relative to control
[18] = biological target: Tyrosine-protein kinase receptor UFO (Homo sapiens) (UniProt P30530); assay: Inhibition of human recombinant AXL at 40 nM in presence of ATP by radiometric assay relative to control
Tyrosine-protein kinase receptor UFO (Homo sapiens), sequence (P30530 whole entry): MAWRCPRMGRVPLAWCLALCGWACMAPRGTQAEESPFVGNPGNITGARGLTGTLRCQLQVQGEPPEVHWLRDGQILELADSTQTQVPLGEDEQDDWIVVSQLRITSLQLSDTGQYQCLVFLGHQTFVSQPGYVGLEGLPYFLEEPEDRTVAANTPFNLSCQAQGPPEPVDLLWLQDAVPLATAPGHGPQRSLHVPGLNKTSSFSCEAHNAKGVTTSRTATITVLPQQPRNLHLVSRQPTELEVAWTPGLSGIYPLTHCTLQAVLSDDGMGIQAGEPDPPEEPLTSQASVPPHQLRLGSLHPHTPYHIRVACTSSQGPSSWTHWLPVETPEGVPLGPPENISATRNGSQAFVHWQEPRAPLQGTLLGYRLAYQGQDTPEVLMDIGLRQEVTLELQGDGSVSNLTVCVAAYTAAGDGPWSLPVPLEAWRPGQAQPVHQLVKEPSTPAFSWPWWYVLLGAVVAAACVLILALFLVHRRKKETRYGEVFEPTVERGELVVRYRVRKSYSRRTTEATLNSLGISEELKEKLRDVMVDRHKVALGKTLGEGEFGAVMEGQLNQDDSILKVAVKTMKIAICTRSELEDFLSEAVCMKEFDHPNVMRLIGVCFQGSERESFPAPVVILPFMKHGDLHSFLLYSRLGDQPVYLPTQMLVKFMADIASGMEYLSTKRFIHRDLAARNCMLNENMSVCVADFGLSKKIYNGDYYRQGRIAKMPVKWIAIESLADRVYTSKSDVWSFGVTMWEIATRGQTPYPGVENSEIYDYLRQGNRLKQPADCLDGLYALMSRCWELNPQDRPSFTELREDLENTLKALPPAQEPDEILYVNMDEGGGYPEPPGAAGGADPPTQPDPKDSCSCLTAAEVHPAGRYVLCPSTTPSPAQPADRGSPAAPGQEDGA
Procedure, shortened: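 Panel of 327 recombinant human kinases, each assayed in vitro by radiometric activity assay in duplicate at a single inhibitor concentration per compound, chosen with reference to its ULK1 inhibition. Activity remaining was expressed as percent of vehicle control, and percent inhibition was calculated as 100 minus percent activity remaining.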

[19] = biological target: Calcium/calmodulin-dependent protein kinase type 1 (Homo sapiens) (UniProt Q14012); assay: Inhibition of human recombinant CaMK1a at 40 nM related to control ULK1
Calcium/calmodulin-dependent protein kinase type 1 (Homo sapiens), sequence (Q14012 whole entry, looked up): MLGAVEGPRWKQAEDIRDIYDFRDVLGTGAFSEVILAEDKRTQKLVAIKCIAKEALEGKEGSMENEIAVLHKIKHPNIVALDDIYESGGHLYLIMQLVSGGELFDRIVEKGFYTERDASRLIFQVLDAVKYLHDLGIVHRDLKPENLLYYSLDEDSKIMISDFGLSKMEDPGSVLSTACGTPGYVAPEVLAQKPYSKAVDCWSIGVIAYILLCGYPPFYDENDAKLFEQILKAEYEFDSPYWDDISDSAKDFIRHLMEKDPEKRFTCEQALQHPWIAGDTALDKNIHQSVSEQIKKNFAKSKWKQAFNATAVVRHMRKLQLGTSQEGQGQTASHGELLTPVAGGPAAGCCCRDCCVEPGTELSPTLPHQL

inhibition [1]: 0%
inhibition [2]: 0%
fold change (FC) [3]: 0
inhibition [4]: 0%
fold change (FC) [5]: 0.03
Compound: CNC(=O)c1ccccc1Oc1nc(Nc2cc(OC)c(OC)c(OC)c2)ncc1Br

fold change (FC) [6]: 0.03
fold change (FC) [7]: 0
fold change (FC) [8]: 0
fold change (FC) [9]: 0.03
inhibition [10]: 0%
Compound: CC(C)[C@H](NC(=O)c1cc(-c2cnn3cc(-c4ccc(OCCN5CCCCC5)cc4)cnc23)cs1)C(F)(F)F

fold change (FC) [11]: 0
fold change (FC) [12]: 0
inhibition [13]: 0%
inhibition [14]: 0%
fold change (FC) [15]: 0.01
inhibition [16]: 2%
inhibition [17]: 0%
inhibition [18]: 5%
fold change (FC) [19]: 0
Compound: O=C(N[C@@H](C1CC1)C(F)(F)F)c1cc(-c2cnn3cc(-c4ccc(F)cc4)cnc23)cs1
